Rin1 Abl inh – inhibitors of human Rin1-Abl protein interaction | P00519+Q13671 | TR-FRET Rin1/Abl binding, biochemical | inhibition, % at 7.35 µM | 360,000 tested, 0.4% active | AID 588664; in the data active = inhibition above about 5%, passing the limit was not always enough
UBC13 inh – inhibitors of human UBC13 polyubiquitin chain formation | TR-FRET | inhibition, % at 20 µM | 330,000 tested, 0.47% active | AID 485273; in the data active = inhibition above about 45%, passing the limit was not always enough
SUMO HTRF inh – inhibitors of human SUMOylation (UBC9). P63279. HTRF SUMOylation assay, SAE1/SAE2 + UBC9, in vitro. inhibition, % at 35 µM. 290,000 tested, 0.36% active. AID 2006; in the data active = inhibition above about 50%, passing the limit was not always enough
RBBP9 inh – human RBBP9 hydrolase inhibition | O75884 | recombinant RBBP9, FP-Rh probe fluorescence polarization | inhibition, % at 7.94 µM | 220,000 tested, 0.2% active | AID 1515;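 active = inhibition above the campaign mean of all tested compounds plus 3 SD, cut at about 14% in these data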;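 also: plate controls were DMSO wells with RBBP9 for no effect and wells lacking RBBP9 protein for full effect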
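Material: RBBP9 protein. Amount: RBBP9 at 2.5 µM in dispensed solution, before mixing. Schedule: 30 min then 45 min, 25 °C. Medium: Tris buffer pH 8.0, NaCl, Pluronic. Measured by: fluorescence polarization. Measure: percent inhibition from mP, scaled between DMSO and no-protein wells. Replication: one well per compound.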
PREPL inhibitor – human PREPL enzyme inhibition. Q4J6C6. recombinant PREPL, fluorescence polarization activity-based probe. inhibition, % at 5.96 µM. 320,000 tested, 0.68% active; in the data active = inhibition above about 43%;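 also: 0% = enzyme with DMSO and 100% = wells lacking enzyme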
ALR inh – blocks human ALR sulfhydryl oxidase activity. P55789. inhibition, % (no concentration beside the values). 290,000 tested, 3.8% active. purified ALR, DTT oxidation, H2O2 HRP-luminol luminescence;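 active = mean replicate inhibition above about 79%, with every replicate also reaching it, limit read from the data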
Rin1 Abl conf – Rin1-Abl interaction inhibition confirmation | shares compounds with Rin1 Abl inh | TR-FRET Rin1-Abl binding, purified proteins | inhibition, % at 7.35 µM | 1,300 tested, 49% active
GFP quencher – counter-screen for Rin1-Abl inhibitors: GFP fluorescence quenchers | inhibition, % at 6.75 µM | shares compounds with Rin1 Abl inh | 1,300 tested, 8.5% active | inhibitors/quenchers counterscreen | AID 602125;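 also: ABL1-eGFP fusion protein alone without its partner RIN1-SBP; 0% = protein with vehicle and 100% = wells lacking protein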
GFP quench dose – GFP fluorescence interference dose response; GFP fluorescence interference/quenching counterscreen; AID 602182; shares compounds with Rin1 Abl inh; IC50, µM; 230 tested, under 10 active; call rule not given here;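 also: ABL1-eGFP fusion protein alone without its RIN1 binding partner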
* marks the source's active call; other numbers are inactive results; · = no result given. The list is not random: actives were taken first. Their share in the collection is about 4.3%. Rule as the data show it, unless noted: active = inhibition above about 6.5%; inactive = the rest.

SMILES | Rin1 Abl inh | UBC13 inh | SUMO HTRF inh | RBBP9 inh | PREPL inhibitor | ALR inh | Rin1 Abl conf | GFP quencher | others
CCC(C)(C)n1nnnc1C(c1cccnc1)N1CCCc2ccccc21 (centres undefined) | 43* | 6 | -1 | 3 | 10 | -11 | 48* | -1 | GFP quench dose=>67
Cn1c(CCNC(=O)c2ccco2)nc2cc(NS(=O)(=O)c3ccc(Cl)cc3)ccc21 | 5.7* | -8 | 9 | 2 | -9 | -19 | -3 | 1
CCOC(=O)N1CCN(C(=O)c2ccccc2NC(=O)COc2ccccc2)CC1 | -1 | 7 | 8 | · | 9 | -2 | · | ·
CCOCc1nnc(NC(=O)c2c(OC)cccc2OC)s1 | 22* | -1 | -1 | 4 | 2 | -29 | 24* | 0 | GFP quench dose=>67
Cc1ccc(NC(=O)CN2CCCCCC2)c(Br)c1 | 10* | · | -10 | -4 | · | · | -3 | -1
CCCCSc1cc(=O)[nH]c(N)n1 | 29* | -2 | 28 | -5 | 20 | -1 | 21* | -2 | GFP quench dose=>68
O=C(O)C1C2CCC(C2)C1C(=O)N1CCCC1 (centres undefined) | -2 | 6 | 1 | · | -2 | -8 | · | ·
NS(=O)(=O)c1ccc(N=Nc2ccc(O)c3ncccc23)cc1 | 11* | -191 | -48 | · | 9 | -5 | 4 | 13*
COc1cc(/C=N/n2cc(-c3ccccc3)[nH]c2=S)cc(OC)c1O | -4 | -11 | 3 | 14 | 8 | · | · | ·
CCOC(=O)CCCCC(=O)c1[nH]c(=O)[nH]c1CSc1nnc2c3ccccc3n(C(C)C)c2n1 | 53* | -2 | -7 | 2 | 4 | 28 | 68* | 1 | GFP quench dose=>68
O=C(Nc1ccccc1N1CCN(C(=O)c2ccc(Cl)cc2)CC1)c1cccnc1 | 17* | 6 | 2 | -5 | 12 | -14 | 23* | 1 | GFP quench dose=>68
N#Cc1ccc(Cl)cc1NC(=O)CN1C(=O)C(=O)N(CCC2=CCCCC2)C1=O | -2 | · | · | · | · | · | · | ·
Cn1cccc1/C=N/N1CCN(Cc2ccccc2Cl)CC1 | 2 | -1 | -2 | -3 | 23 | 59 | · | ·
CC1(c2nnc(-c3ccncc3)o2)CC(c2ccc(F)cc2)=NO1 (centres undefined) | 43* | -1 | 2 | · | -13 | 0 | 42* | -1 | GFP quench dose=>68
Cc1ccc(S(=O)(=O)NC(=O)C2(C)CCN2C(=O)C2CCCCC2)cc1 (centres undefined) | 0 | · | · | · | · | · | · | ·
COc1ccc(OC)c(NC(=O)Cc2ccc(NC3=NC4CS(=O)(=O)CC4S3)cc2)c1 (centres undefined) | 22* | 11 | 6 | · | 12 | -40 | 27* | -4 | GFP quench dose=>67
CSCC[C@H](NC(=O)c1ccc(OCC2CCCO2)cc1)c1nc2ccccc2[nH]1 (some centres undefined) | 1 | 6 | · | · | 8 | -22 | · | ·
O=C(O)c1cccc(NC2=C(N3CCOCC3)C(=O)c3ccccc3C2=O)c1 | 7.2* | -22 | 15 | 8 | -4 | -5 | -7 | -1
O=C(NC1CCCc2ccccc21)C1CCCN(S(=O)(=O)c2cnc[nH]2)C1 (centres undefined) | 7.3* | 1 | 14 | 6 | -5 | -45 | 0 | -2
Cc1cccc(C(O)c2ncc(-c3ccc(C(F)(F)F)cc3)[nH]2)c1C (centres undefined) | 7 | · | · | · | · | · | · | ·
C=C1CCN([C@@H](CC(C)C)C(=O)NCCC(C)C)S(=O)(=O)c2ccccc21 | 1 | 5 | · | · | 17 | -20 | · | ·
CCOc1ccccc1OCCCC(=O)N1CCN(S(=O)(=O)c2ccc(C)cc2C)CC1 | 1 | 8 | · | · | 12 | -1 | · | ·
N#Cc1c(-c2ccc(Cl)cc2)cc(-c2cccs2)nc1SCC(=O)O | 1 | -6 | · | · | 8 | · | · | ·
Cc1oc2nc(SCCCC(=O)NCCO)nc(N)c2c1C | 36* | 3 | 7 | 4 | 1 | 3 | 42* | 1 | GFP quench dose=>68
N#C/C(=C\c1ccc2c(c1)OCCO2)C(=O)Nc1ccc(C(=O)O)cc1 | -2 | -4 | 14 | · | 0 | · | · | ·
SMILES | Rin1 Abl inh | UBC13 inh | SUMO HTRF inh | RBBP9 inh | PREPL inhibitor | ALR inh | Rin1 Abl conf | GFP quencher | others
Cc1ccc(S(=O)(=O)NC(=O)CSc2nc3ccccc3s2)cc1 | -1 | 9 | 11 | 6 | 1 | 57 | · | ·
O=c1c(O)c(-c2ccc(O)c(O)c2)oc2cc(O)cc(O)c12 | 24* | 17 | 5 | · | 27 | 99* | 16* | 4
Nc1ccc(OCCc2ccccc2)cc1 | 2 | 4 | 8 | · | 9 | 31 | · | ·
COc1ccc(N(CC(=O)NCC2CCCO2)C(=O)CCC(=O)Nc2cc(C)on2)cc1OC (centres undefined) | -3 | 3 | -2 | · | -3 | 0 | · | ·
CCN(CC)c1ccc(S(=O)(=O)N2CCOCC2)cc1NC(=O)C1CC1 | 9.4* | 7 | · | · | 1 | · | -2 | -1
CN(CCc1ccccc1)C(=O)c1ccc(NC(=O)Cc2ccc(NC(=O)C3CCN(C(=O)C4CCCCC4)CC3)cc2)cc1 | 31* | · | · | · | · | · | 30* | 1 | GFP quench dose=>68
COc1cccc(-c2ccccc2C2=CC(=O)CC(C)(C)C2=O)c1 | -1 | · | · | · | · | · | · | ·
CCn1cc(Br)c(C(=O)Nc2ccc(F)cc2F)n1 | 2 | 4 | -20 | -11 | 5 | -14 | · | ·
O=c1[nH]c(CSc2nnnn2-c2ccccc2)nc2ccccc12 | 9.8* | -2 | 12 | 0 | -21 | -3 | 1 | 1
CC(=O)Oc1ccc(Cn2c(C)c(C(=O)NCc3ccc4c(c3)OCCO4)sc2=O)cc1 | 1 | · | · | · | · | · | · | ·
Cc1ccc([C@H]2C[C@H](n3cc(C4CC4)nn3)[C@@H](O)CN2CC2CCCCC2)cc1 | 2 | · | · | · | · | · | · | ·
COc1ccc(CC(=O)Oc2ccc(C)cc2Br)cc1OC | 41* | 8 | -28 | · | 19 | 38 | 51* | -2 | GFP quench dose=>68
CCOC(=O)c1ccc(NC(=O)N2CCN(c3ccccc3OC)CC2)cc1 | 9.4* | 0 | 1 | -4 | -5 | 4 | 16* | 0
CN1CCN(c2ccc(CNC(=O)C3Cc4c(-c5ccccc5)ccnc4O3)cc2)CC1 (centres undefined) | 8.1* | · | · | · | · | · | 5 | -1
CCN(C(=O)COC(=O)c1cc(Cl)ccc1OC)c1c(N)n(Cc2ccccc2)c(=O)[nH]c1=O | 8.7* | 6 | · | · | -1 | · | -3 | 2
O=C(c1ccc2ccccc2c1)C1CCCN(C(=O)c2cccnc2)C1 (centres undefined) | 6.9* | 0 | 12 | · | · | -10 | -5 | 0
